Rev-RRE block: HIV Rev-RRE protein-RNA interaction inhibition | Rev peptide-RRE RNA binding, FRET | inhibition, % at 8 µM | hit rate 0.79% among 97,000 | AID 704;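 active means inhibition above the screen-wide mean plus 3 SD, cut at about 35% in these data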;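 further: 0% = median DMSO wells and 100% = median Neomycin B control wells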
Target sequence (P05866 whole entry, looked up): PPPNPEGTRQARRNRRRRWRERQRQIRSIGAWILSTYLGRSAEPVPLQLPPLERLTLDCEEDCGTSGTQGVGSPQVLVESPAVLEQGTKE
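System: Cy5-labelled duplex RRE RNA binding fluorescein-labelled HIV Rev peptide; Signal: fluorescein-to-Cy5 FRET, 480 nm excitation; Also added: labelled Rev peptide; Compound: one concentration, 8 µM nominal; Buffer or medium: HEPES pH 7.5 salt buffer with EDTA; Read-out: % inhibition of FRET ratio versus controls; Schedule: 5 min preincubation and 15 min binding, 25 °C.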
ERb coact inh: ER-beta (human) coactivator binding inhibition | Q92731 | TR-FRET ER-beta LBD / SRC1-Cy5 peptide binding; receptor agonist-loaded with 1 µM estradiol | inhibition, % at 25.6 µM | hit rate 1.3% among 86,000 | AID 633;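 active means compounds whose percent inhibition of the receptor-coactivator binding signal exceeds about 50% in the single-dose screen, limit read from the data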;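 further: 0% = receptor plus peptide wells without compound and 100% = peptide-only wells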
ERa SRC1 inh: blocks coactivator binding to human estrogen receptor alpha; TR-FRET ER-alpha LBD / SRC-1 peptide, estradiol-bound; AID 629; inhibition, % at 25.6 µM; P03372; hit rate 1.7% among 86,000; in the data active means inhibition above about 50%;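 further: 0% = receptor plus peptide control and 100% = peptide only without receptor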
Smad3 inh: blocks human Smad3 binding to FoxH1 peptide | P84022 | inhibition, % at 25 µM | TR-FRET Smad3/Dy647-FoxH1 peptide binding, europium anti-His | hit rate 0.29% among 88,000 | AID 630;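 active means compounds that reduce the energy-transfer binding signal between the protein and its labelled peptide by more than half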;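 further: 0% = Smad3 plus labelled peptide maximal FRET and 100% = peptide-only background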
Target sequence (P84022 whole entry, looked up): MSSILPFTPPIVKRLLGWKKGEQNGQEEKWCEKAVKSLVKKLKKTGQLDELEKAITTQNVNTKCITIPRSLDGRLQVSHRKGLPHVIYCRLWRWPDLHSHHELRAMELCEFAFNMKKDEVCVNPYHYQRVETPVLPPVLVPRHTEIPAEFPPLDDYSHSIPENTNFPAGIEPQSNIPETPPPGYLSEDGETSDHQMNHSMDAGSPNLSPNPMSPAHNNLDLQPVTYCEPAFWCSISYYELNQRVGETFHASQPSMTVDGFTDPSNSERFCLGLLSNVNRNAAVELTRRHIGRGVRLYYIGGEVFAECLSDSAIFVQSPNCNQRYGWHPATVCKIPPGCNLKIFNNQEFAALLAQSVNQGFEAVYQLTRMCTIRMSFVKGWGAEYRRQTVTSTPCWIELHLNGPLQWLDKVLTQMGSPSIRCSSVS
ERa SRC1 pot: ER-alpha (human) coactivator binding potentiation; P03372; TR-FRET ERalpha-LBD/SRC-Cy5 coactivator binding, 2 h; 100 = basal binding, no effect; coactivator binding (% of control), % at 25.6 µM; hit rate 1.3% among 86,000; AID 639; in the data active means activity above about 200%;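 further: binding measured in presence of low estradiol as agonist stimulus; 0% = peptide alone without receptor and 100% = receptor with peptide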
FAK blocker: FAK (human) kinase inhibition; biochemical FAK kinase activity assay; hit rate 0.84% among 97,000; AID 727; inhibition, %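 (tested at 7 µM)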; Q05397; in the data active means inhibition above about 19%;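 further: 0% = DMSO and 100% = reference compound high control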
* hit, by the source's call; / = no result shown; [ ] = remark or other dose. The list is not random: actives were taken first. Their share in the collection is about 4%.

SMILES | Rev-RRE block | ERb coact inh | ERa SRC1 inh | Smad3 inh | ERa SRC1 pot | FAK blocker
C=CCOc1ccc(CC2C(=O)N(C)C(=O)N(C)C2=O)cc1 | 8.3 | 37.1 | 57.4* | 29.7 | 96.8 | 6.8
CCOc1ccc(N=Cc2c(O)n(C(C)(C)C)c(=O)[nH]c2=O)cc1 | 6.1 | 21.2 | 34.5 | -4.5 | 197.3 | 3.5
CCn1c(O)c(C(=O)CC2NCCc3ccccc32)c(=O)n(CC)c1=S (stereo not drawn) | 48.4* | -5.8 | 3.2 | 3.0 | 89.2 | -1.0
CC(C)N1C(=O)CCC1C(=O)N1CCC2(CC1)OCCO2 (stereo not drawn) | 3.6 | -7.0 | -4.0 | -1.7 | 106.5 | 0.1
Nc1nc(N)c(N=Nc2ccc([As](=O)(O)O)c(O)c2)c(N)n1 | / | / | / | 83.7* | / | /
O=C(c1ccc2nc(-c3ccco3)c(-c3ccco3)nc2c1)N1CCC2(CC1)OCCO2 | / | 75.9*[fluorescence artefact?] | 56.5*[fluorescence artefact?] | 5.5 | 38.8 | /
COC1=C(C)C(=O)c2c(c(COC(N)=O)c3n2C[C@@H]2[C@H]3N2C)C1=O (stereo partly drawn) | / | / | / | 10.6 | / | /
C/C(N[O-])=C(\C)[N+]([O-])=[Rh][Cl].CC(=N\[O-])/C(C)=N/[O-].c1ccc([PH+](c2ccccc2)c2ccccc2)cc1 | / | / | / | -0.5 | / | /
C=CCn1c(=O)c(C=Nc2cccc([N+](=O)[O-])c2)c(O)n(CCCC)c1=O | 45.0* | / | / | / | / | 2.6
CCOc1ccccc1-n1c(O)c(C=Nc2ccc(N(CC)CC)cc2)c(=O)[nH]c1=O | / | 33.1 | 61.5*[fluorescence artefact?] | -6.6 | 90.8 | /
O=C(NCC1CC1)[C@@H]1C2c3ccccc3C(c3ccccc32)[C@@H]1C(=O)O | / | / | / | 9.9 | / | /
Cc1c(C(=O)N2CCC3(CC2)OCCO3)oc2ccc(S(=O)(=O)N3CCOCC3)cc12 | 5.2 | -4.0 | 3.3 | 66.5* | 108.2 | -1.4
CCOc1ccccc1N1C(=O)NC(=O)C(CCc2ccncc2)(CCc2ccncc2)C1=O | 3.4 | -16.1 | -8.2 | 16.6 | 384.0* | 0.6
Nc1cc[c]([Hg])cc1.Nc1nc2c(ncn2[C@H]2O[C@H](CO)[C@@H](O)[C@@H]2O)c(=[SH+])[nH]1 | / | / | / | 72.8* | / | /
CCn1c(O)c(C=Nc2ccc(N3CCOCC3)cc2)c(=O)n(CC)c1=S | 97.8*[fluorescence artefact?] | / | / | / | / | 7.1
CC(C)[C@@H](Br)C(=O)NCC(=O)O | / | / | / | -6.9 | / | /
Nc1nc(N)c(N=Nc2ccc([As](=O)(O)O)cc2)c(=O)[nH]1 | / | / | / | 21.2 | / | /
O=C(O)CN1CCN(CC(=O)O)CC(=O)[O][Hg][O]C(=O)C1 | / | / | / | 0.0 | / | /
CCOc1ccc(-n2c(O)c(C=Nc3ccc(N(CC)CC)cc3)c(=O)[nH]c2=O)cc1 | 71.4* | 11.7 | 6.1 | -1.8 | 114.9 | 2.5
Cc1c(C(=O)N2CCC3(CC2)OCCO3)oc2ccccc12 | -3.2 | -24.2 | -26.6 | -0.1 | 105.7 | -0.1
O=[As](O)(O)c1ccc(N=Nc2ccc([As](=O)(O)O)cc2)cc1 | / | / | / | -4.2 | / | /
O=C(C1CCC(=O)N1Cc1ccccc1Cl)N1CCC2(CC1)OCCO2 (stereo not drawn) | 4.8 | -1.1 | -5.8 | 4.0 | 809.1*[fluorescence artefact?] | 0.0
Cc1ccnc(-n2c(C)cc(C=C3C(=O)N(C)C(=S)N(C)C3=O)c2C)c1 | 51.9* | / | / | / | / | -4.0
CCOC(=O)c1c(NC(=O)c2c(N)n(CCCOC)c3nc4ccccc4nc23)sc2c1CCCC2 | 7.4 | 13.1 | 4.0 | 13.6 | 97.0 | -1.7
O=C(c1ccc(CS(=O)(=O)c2ccc(Br)cc2)o1)N1CCC2(CC1)OCCO2 | 3.3 | 11.8 | 2.0 | -0.5 | 99.0 | -0.7
SMILES | Rev-RRE block | ERb coact inh | ERa SRC1 inh | Smad3 inh | ERa SRC1 pot | FAK blocker
Cc1nc2cc(C(=O)N3CCC4(CC3)OCCO4)ccc2n1-c1cccc(F)c1 | 3.4 | -8.5 | 3.0 | 2.2 | 121.7 | -2.4
CCN(CC)c1ccc(N=Cc2c(O)n(Cc3ccccc3)c(=O)[nH]c2=O)cc1 | 32.6 | 20.0 | -0.9 | 10.1 | 109.3 | -6.9
CCN1/C(=C\C=C\C2=[N+](CC)c3ccccc3C2(C)C)C(C)(C)c2ccccc21 | 57.1*[fluorescence artefact?] | -9.8 | 9.5 | -0.2 | 113.2 | -1.0
O=S(=O)(O)/C(=C\c1ccccc1)c1ccccc1 (tested in a mixture with another compound) | / | / | / | 11.6 | / | /
Cc1ccc(C2(c3ccc(C)c(O)c3C)CCN(C)CC2)c(C)c1O | / | / | / | 29.5 | / | /
Cn1c(=O)cc(SCC(=O)N2CCC3(CC2)OCCO3)c2ccc(Cl)cc21 | -1.1 | -8.4 | 3.2 | 55.7*[fluorescence artefact?] | 114.5 | -3.4
c1ccc(C2N3CCCN23)cc1 (stereo not drawn) | 2.4 | -11.4 | 6.1 | 2.6 | 108.1 | 1.2
CN(C)c1ccc(NC(=O)CN2C(=O)CN=C(c3ccccc3)c3ccccc32)cc1 | 3.6 | 52.9*[fluorescence artefact?] | 21.6 | 1.0 | 52.3 | 8.1
Clc1cccc(Cl)c1C1N2CCCN12 (stereo not drawn) | 5.5 | 81.1*[fluorescence artefact?] | -2.4 | 0.8 | 121.8 | -0.2
CCOCCCn1c(N)c(C(=O)Nc2sc3c(c2C(=O)OC)CCCC3)c2nc3ccccc3nc21 | 48.7* | / | / | / | / | -1.5
c1nc(N2CC2)c2cnn([C@@H]3CCCCO3)c2n1 | / | / | / | 7.7 | / | /
CC(C)=C[C@H]1[C@H](C(=O)OCc2cc3c(cc2Cl)OCO3)C1(C)C | / | / | / | -3.3 | / | /
CN(C)CS/C(N)=N/[C@H](O)C(Cl)(Cl)Cl | / | / | / | 53.8* | / | /
O=C(O)C[SH+]CC(=O)O.O=C(O)C[SH+]CC(=O)O.[Cu] | / | / | / | 13.8 | / | /
CC12CN3CC(C)(CN(C1)C3c1ccncc1)C2=O (stereo not drawn) | 1.7 | 93.2*[fluorescence artefact?] | -4.5 | -3.1 | 115.7 | -2.3
CC(C)N1C(=O)/C(=C/C=C/c2ccco2)C(=O)N(Cc2ccco2)C1=O | 52.8* | / | / | / | / | -1.4
O=C(c1ccc(CS(=O)(=O)c2ccccc2)o1)N1CCC2(CC1)OCCO2 | 6.9 | 73.8*[fluorescence artefact?] | 46.3 | -4.0 | 33.1 | 1.1
C[C@@H]1O[C@H](O[C@H]2C[C@@H](O)[C@]3(CO)[C@@H]4[C@@H](O)C[C@]5(C)[C@@H](C6=CC(=O)OC6)CC[C@@]5(O)[C@H]4CC[C@@]3(O)C2)[C@@H](O)[C@H](O)[C@H]1O | / | / | / | 0.6 | / | /
CCN(CC)c1ccc(N=Cc2c(O)n(-c3ccccc3C)c(=O)[nH]c2=O)cc1 | 65.6* | 27.1 | 1.0 | 4.6 | 99.1 | 0.2

Screening data as filed in PubChem.
